Calls of active or inactive are those of the source. No cut-off for these calls is given here.
Legend:
HT-29 [1] = test: Cell cycle arrest in human HT-29 cells assessed as accumulation at G2/M phase after 24 hrs using PI staining by flow cytometry; type: functional, cell-based
Procedure, shortened: (§1)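 HT-29 cells, 3×10^5 per sample in exponential growth, were exposed to graded drug concentrations for 24 h. Cells were then trypsinised, fixed in 70% ethanol and stained 30 min in the dark with propidium iodide (50 µg/ml) plus RNase (100 µg/ml). DNA content was measured by flow cytometry, quantifying cell-cycle phases and the sub-G1 fraction.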

HT-29 [2] = test: Cell cycle arrest in human HT-29 cells assessed as reduction of cells in G1 phase after 24 hrs using PI staining by flow cytometry; type: functional, cell-based; procedure, shortened: as §1
HT-29 [3] = test: Cell cycle arrest in human HT-29 cells assessed as accumulation at S phase at 25 uM after 24 hrs using PI staining by flow cytometry; type: functional; procedure, shortened: as §1
OVCAR-3 = test: Growth inhibition of human OVCAR-3 cells after 48 hrs by sulforhodamine B protein assay; type: functional; details: OVCAR-3, 48 h
Procedure, shortened: (§2)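 NCI 60-cell-line screen. Dose–response used at least five concentrations in 10-fold dilutions with 48 h continuous drug exposure. Growth was estimated by sulforhodamine B protein staining. GI50 is the molar concentration giving 50% growth inhibition versus control.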

CAKI-1 = test: Growth inhibition of human Caki1 cells after 48 hrs by sulforhodamine B protein assay; type: functional; details: CAKI-1, 48 h; procedure, shortened: as §2
IGROV-1 = test: Growth inhibition of human IGROV1 cells after 48 hrs by sulforhodamine B protein assay; type: functional; details: IGROV-1, 48 h; procedure, shortened: as §2
UO-31 = test: Growth inhibition of human UO31 cells after 48 hrs by sulforhodamine B protein assay; type: functional; details: UO-31, 48 h; procedure, shortened: as §2
HT-29 [4] = test: Growth inhibition of human HT-29 cells after 48 hrs by sulforhodamine B protein assay; type: functional; details: HT-29, 48 h; procedure, shortened: as §2
HT-29 [5] = test: Growth inhibition of human HT-29 cells by MTS assay; type: functional
Procedure, shortened: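 HT-29 cells, 3×10^3 per well, were seeded 24 h before treatment with compound at 1 nM–100 µM, run as 3 series of duplicate or triplicate points. After 72 h at 37 °C, MTS tetrazolium was added for 2 h and absorbance read at 492 nm. GC50 is the concentration halving cell number versus untreated control wells.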

Calf thymus DNA [6] = test: Binding affinity to calf thymus DNA assessed as change in melting temperature at a compound to DNA molar ratio of 0.1 by UV-vis spectroscopy; type: nucleic-acid assay; details: Bos taurus
Procedure, shortened: (§3)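 UV absorbance of DNA at 260 nm recorded every minute from 20 to 100 °C, ramping 1 °C/min in a thermostated quartz cell. Tm is taken as the midpoint of the hyperchromic transition. ΔTm = Tm(DNA+drug) − Tm(DNA alone). Calf-thymus DNA or poly(dAdT)2 was used at DNA/drug ratios from 0.1 to 1.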

Calf thymus DNA [7] = test: Binding affinity to calf thymus DNA assessed as change in melting temperature at a compound to DNA molar ratio of 0.25 by UV-vis spectroscopy; type: nucleic-acid assay; details: Bos taurus; procedure, shortened: as §3
Calf thymus DNA [8] = test: Binding affinity to calf thymus DNA assessed as change in melting temperature at a compound to DNA molar ratio of 0.5 by UV-vis spectroscopy; type: nucleic-acid assay; details: Bos taurus; procedure, shortened: as §3
Calf thymus DNA [9] = test: Binding affinity to calf thymus DNA assessed as change in melting temperature at a compound to DNA molar ratio of 1 by UV-vis spectroscopy; type: nucleic-acid assay; details: Bos taurus; procedure, shortened: as §3
Nucleic Acid [10] = test: Binding affinity to poly(dA).poly(dT) duplex DNA assessed as change in thermal melting temperature at compound to DNA ratio of 0.1 by UV-vis spectroscopy; type: nucleic-acid assay
Nucleic Acid [11] = test: Binding affinity to poly(dA).poly(dT) duplex DNA assessed as change in thermal melting temperature at compound to DNA ratio of 0.25 by UV-vis spectroscopy; type: nucleic-acid assay
Nucleic Acid [12] = test: Binding affinity to poly(dA).poly(dT) duplex DNA assessed as change in thermal melting temperature at compound to DNA ratio of 0.5 by UV-vis spectroscopy; type: nucleic-acid assay
Nucleic Acid [13] = test: Binding affinity to poly(dA).poly(dT) duplex DNA assessed as change in thermal melting temperature at compound to DNA ratio of 1 by UV-vis spectroscopy; type: nucleic-acid assay
Nucleic Acid [14] = test: Binding affinity to pBS 117bp DNA by DnaseI footprinting assay; type: nucleic-acid assay
Procedure, shortened: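 Ligand and fragment were pre-incubated 15 min at 37 °C, then digested with DNase I at 0.001 unit/ml in 20 mM NaCl, 2 mM MgCl2, 2 mM MnCl2, pH 7.3. Products were resolved on a denaturing 8% polyacrylamide/8 M urea gel, with a G-track marker.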

[15] = biological target: T1, DNA topoisomerase 1 (Homo sapiens) (UniProt P11387); test: Inhibition of human topoisomerase 1-mediated DNA relaxation assessed as lack of nicking form by agarose gel electrophoresis
T1 sequence (whole entry): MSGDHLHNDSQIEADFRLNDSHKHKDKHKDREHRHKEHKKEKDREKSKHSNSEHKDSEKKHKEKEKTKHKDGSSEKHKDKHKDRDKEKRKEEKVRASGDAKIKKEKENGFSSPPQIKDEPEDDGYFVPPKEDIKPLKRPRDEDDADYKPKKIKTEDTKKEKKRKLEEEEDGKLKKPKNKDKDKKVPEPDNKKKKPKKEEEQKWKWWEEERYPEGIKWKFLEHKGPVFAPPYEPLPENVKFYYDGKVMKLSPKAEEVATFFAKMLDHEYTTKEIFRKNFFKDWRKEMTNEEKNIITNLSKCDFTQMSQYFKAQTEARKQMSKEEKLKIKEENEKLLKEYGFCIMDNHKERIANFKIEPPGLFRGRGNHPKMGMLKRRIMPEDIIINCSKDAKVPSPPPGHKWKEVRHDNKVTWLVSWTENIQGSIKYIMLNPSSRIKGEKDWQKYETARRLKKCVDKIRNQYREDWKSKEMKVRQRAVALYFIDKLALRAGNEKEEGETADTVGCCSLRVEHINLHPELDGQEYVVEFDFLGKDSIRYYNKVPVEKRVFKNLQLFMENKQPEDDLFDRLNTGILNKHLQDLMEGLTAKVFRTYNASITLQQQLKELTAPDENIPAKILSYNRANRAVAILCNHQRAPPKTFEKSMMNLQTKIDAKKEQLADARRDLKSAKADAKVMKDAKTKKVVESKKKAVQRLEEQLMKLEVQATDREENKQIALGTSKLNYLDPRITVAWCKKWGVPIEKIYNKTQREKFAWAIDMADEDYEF
Procedure, shortened: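 Supercoiled pUC19 (130 ng) was pre-incubated with compound at graded concentrations, or 20 or 50 µM in the cleavage assay. Human topoisomerase I (4 units) was then added for 45 min at 37 °C in 50 mM Tris pH 7.8, 50 mM KCl, 10 mM MgCl2, 1 mM DTT, 1 mM EDTA, 1 mM ATP. Camptothecin (20 µM) served as control. Samples ran on 1% agarose for 2 h at 120 V in TBE, with ethidium bromide either post-stained (relaxation) or included in the gel (cleavage).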

[16] = biological target: DNA topoisomerase 2-alpha (Homo sapiens) (UniProt P11388); test: Inhibition of human topoisomerase 2-mediated DNA relaxation assessed as double stranded break form by agarose gel electrophoresis
Chain of DNA topoisomerase 2-alpha (Homo sapiens) (P11388 whole entry): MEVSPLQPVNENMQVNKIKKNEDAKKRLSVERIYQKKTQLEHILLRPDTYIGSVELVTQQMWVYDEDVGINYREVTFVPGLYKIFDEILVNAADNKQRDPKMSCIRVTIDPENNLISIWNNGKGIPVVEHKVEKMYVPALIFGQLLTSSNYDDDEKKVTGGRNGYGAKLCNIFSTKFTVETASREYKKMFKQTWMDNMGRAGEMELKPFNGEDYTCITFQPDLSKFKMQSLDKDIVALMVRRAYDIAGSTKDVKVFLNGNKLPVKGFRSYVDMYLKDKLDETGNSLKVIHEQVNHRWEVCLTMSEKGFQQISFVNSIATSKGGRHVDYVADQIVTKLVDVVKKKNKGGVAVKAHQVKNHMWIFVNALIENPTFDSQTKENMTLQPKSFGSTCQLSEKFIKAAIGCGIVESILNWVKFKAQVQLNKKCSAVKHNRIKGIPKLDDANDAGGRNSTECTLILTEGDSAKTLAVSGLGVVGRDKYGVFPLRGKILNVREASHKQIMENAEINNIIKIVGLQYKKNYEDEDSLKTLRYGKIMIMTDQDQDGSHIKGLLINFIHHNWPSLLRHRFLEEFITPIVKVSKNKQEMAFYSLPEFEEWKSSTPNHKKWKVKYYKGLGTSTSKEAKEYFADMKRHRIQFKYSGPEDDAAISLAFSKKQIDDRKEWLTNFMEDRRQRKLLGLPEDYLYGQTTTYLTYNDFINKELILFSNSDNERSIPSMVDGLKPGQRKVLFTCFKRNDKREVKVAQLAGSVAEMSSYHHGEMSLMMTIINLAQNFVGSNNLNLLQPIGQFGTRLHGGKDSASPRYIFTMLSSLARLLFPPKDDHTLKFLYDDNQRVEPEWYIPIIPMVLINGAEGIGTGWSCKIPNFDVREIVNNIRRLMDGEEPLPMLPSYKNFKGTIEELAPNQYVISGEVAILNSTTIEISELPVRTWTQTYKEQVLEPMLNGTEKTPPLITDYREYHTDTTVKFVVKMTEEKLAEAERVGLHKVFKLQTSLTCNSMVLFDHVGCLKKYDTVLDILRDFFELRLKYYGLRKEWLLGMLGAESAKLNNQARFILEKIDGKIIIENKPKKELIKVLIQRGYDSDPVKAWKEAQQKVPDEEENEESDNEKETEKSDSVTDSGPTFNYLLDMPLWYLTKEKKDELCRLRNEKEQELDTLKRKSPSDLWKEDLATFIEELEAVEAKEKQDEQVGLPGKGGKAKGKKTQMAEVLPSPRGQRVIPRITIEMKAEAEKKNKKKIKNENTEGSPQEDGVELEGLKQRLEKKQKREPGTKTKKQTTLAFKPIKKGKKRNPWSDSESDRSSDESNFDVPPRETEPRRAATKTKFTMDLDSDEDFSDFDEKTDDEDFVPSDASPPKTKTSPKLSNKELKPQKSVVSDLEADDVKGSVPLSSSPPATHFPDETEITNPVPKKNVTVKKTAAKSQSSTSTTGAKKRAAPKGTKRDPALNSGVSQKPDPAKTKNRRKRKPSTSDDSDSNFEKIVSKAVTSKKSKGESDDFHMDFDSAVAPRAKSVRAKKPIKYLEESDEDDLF
Procedure, shortened: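 Supercoiled pUC19 (130 ng) with compound at 20 or 50 µM, or etoposide as control, was incubated with human topoisomerase II (4 units) for 45 min at 37 °C in cleavage buffer. The reaction was stopped with 0.25% SDS plus proteinase K for 30 min at 50 °C. DNA forms were separated on 1% agarose containing ethidium bromide in TBE.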

HT-29 [17] = test: Cell cycle arrest in human HT-29 cells assessed as accumulation at S phase at 10 uM after 24 hrs using PI staining by flow cytometry; type: functional; procedure, shortened: as §1
HT-29 [18] = test: Cell cycle arrest in human HT-29 cells assessed as accumulation at G2/M phase at 25 uM after 24 hrs using PI staining by flow cytometry; type: functional, cell-based; procedure, shortened: as §1
SK-MEL-5 = test: Growth inhibition of human SK-MEL-5 cells after 48 hrs by sulforhodamine B protein assay; type: functional; details: SK-MEL-5, 48 h; procedure, shortened: as §2
SW-620 = test: Growth inhibition of human SW620 cells after 48 hrs by sulforhodamine B protein assay; type: functional; details: SW-620, 48 h; procedure, shortened: as §2
HT-29 [19] = test: Cell cycle arrest in human HT-29 cells at 25 uM after 24 hrs using PI staining by flow cytometry
Calf thymus DNA [20] = test: Binding affinity to calf thymus DNA assessed as quenching constant by fluorescence spectroscopy; type: nucleic-acid assay; details: Bos taurus
Procedure, shortened: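 Drug at a fixed 20 µM in 1 ml BPE buffer in a 10 mm quartz cuvette, titrated with CT-DNA at 10–200 µM base pairs. Excitation was set at each compound's own wavelength (276–319 nm). Constants came from Stern–Volmer plots of F0/F against CT-DNA concentration, with the slope taken as Ksv.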

Calf thymus DNA [21] = test: Binding affinity to calf thymus DNA assessed as negative dichroic signal at phosphate/drug ratio by circular dichroism spectra; type: nucleic-acid assay; details: Bos taurus
Procedure, shortened: (§4)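 Circular dichroism of drug at […] in 1 ml of 1 mM sodium cacodylate, pH 7.0, with or without CT-DNA at 10–200 µM. Phosphate/compound ratio ran from 0.4 to 8. The induced CD signal in the ligand absorption region was recorded.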

Calf thymus DNA [22] = test: Binding affinity to calf thymus DNA assessed as positive dichroic signal at phosphate/drug ratio by circular dichroism spectra; type: nucleic-acid assay; details: Bos taurus; procedure, shortened: as §4

Row | SMILES | Activity (HT-29 [1]) | GI50 (UO-31; read-out: GI50) | GI50 (UO-31; read-out: pGI50 (converted)) | GI50 (HT-29 [4]; read-out: GI50) | GI50 (HT-29 [4]; read-out: pGI50 (converted)) | GI50 (HT-29 [5]) | ΔTm (Calf thymus DNA [6]) | ΔTm (Calf thymus DNA [7]) | ΔTm (Calf thymus DNA [8]) | ΔTm (Calf thymus DNA [9]) | ΔTm (Nucleic Acid [10]) | ΔTm (Nucleic Acid [11]) | ΔTm (Nucleic Acid [12]) | ΔTm (Nucleic Acid [13]) | Activity (Nucleic Acid [14]) | Activity [15] | Activity [16] | also measured
1 | CN(C)CCNC(=O)c1cc2c3ccccc3[nH]c2c2ncccc12 | Active | 2130 nM | 2090 nM | 5270 nM | 5250 nM | 11500 nM | 0 °C | 3 °C | 2.9 °C | 7.3 °C | 2.9 °C | 11.8 °C | 14.5 °C | 18.9 °C | Active | Active | Active | Activity (HT-29 [2]): Active; Activity (HT-29 [3]): 32.6%; GI50 (OVCAR-3; read-out: GI50): 25.4 nM; GI50 (OVCAR-3; read-out: pGI50 (converted)): 25.1 nM; GI50 (CAKI-1; read-out: GI50): 515 nM; GI50 (CAKI-1; read-out: pGI50 (converted)): 525 nM; GI50 (IGROV-1; read-out: GI50): 1140 nM; GI50 (IGROV-1; read-out: pGI50 (converted)): 1100 nM
2 | CN(C)CCNC(=O)c1cc2c3cc(Cl)ccc3[nH]c2c2ncccc12 |  | 1100 nM | 1100 nM | 2330 nM | 2340 nM | 3200 nM | 1.5 °C | 7.4 °C | 7.3 °C | 11.7 °C | 6.1 °C | 14.7 °C | 18.9 °C | 24.9 °C | Active | Active | Active | Activity (HT-29 [17]): 37%; Activity (HT-29 [18]): Active; GI50 (SK-MEL-5; read-out: GI50): 1340 nM; GI50 (SK-MEL-5; read-out: pGI50 (converted)): 1350 nM; GI50 (SW-620; read-out: GI50): 1470 nM; GI50 (SW-620; read-out: pGI50 (converted)): 1480 nM; Activity (HT-29 [19]): Active
3 | CN(C)CCCNC(=O)c1cc2c3cc(Cl)ccc3[nH]c2c2ccncc12 | Active |  |  |  |  | 2200 nM | 3.6 °C | 6.6 °C | 10.7 °C | 13.9 °C | 10.3 °C | 17.3 °C | 22.7 °C | 28.3 °C | Active |  |  | KSV (Calf thymus DNA [20]): 9.95 ×10³ /M; Activity (Calf thymus DNA [21]): Active; Activity (Calf thymus DNA [22]): Active
4 | CC[C@@]1(O)C(=O)OCc2c1cc1n(c2=O)Cc2cc3ccccc3nc2-1 |  |  |  |  |  |  |  |  |  |  |  |  |  |  |  | Active |  | 

From ChEMBL document CHEMBL1153602, “Photochemical electrocyclisation of 3-vinylindoles to pyrido[2,3-a]-, pyrido[4,3-a]- and thieno[2,3-a]-carbazoles: design, synthesis, DNA binding and antitumor cell cytotoxicity” (2009)
